The test system of one assay is M14. Put plainly: Growth inhibition of human M14 cells after 48 hrs by SRB assay. Type of assay: functional. To be noted: M14, 48 h. In general terms: In SRB staining, fixed cells bind dye roughly in proportion to their protein.
In assay [1] the target is T1, NAD-dependent protein deacetylase sirtuin-1 (Homo sapiens) (UniProt Q96EB6).
T1 sequence (whole entry): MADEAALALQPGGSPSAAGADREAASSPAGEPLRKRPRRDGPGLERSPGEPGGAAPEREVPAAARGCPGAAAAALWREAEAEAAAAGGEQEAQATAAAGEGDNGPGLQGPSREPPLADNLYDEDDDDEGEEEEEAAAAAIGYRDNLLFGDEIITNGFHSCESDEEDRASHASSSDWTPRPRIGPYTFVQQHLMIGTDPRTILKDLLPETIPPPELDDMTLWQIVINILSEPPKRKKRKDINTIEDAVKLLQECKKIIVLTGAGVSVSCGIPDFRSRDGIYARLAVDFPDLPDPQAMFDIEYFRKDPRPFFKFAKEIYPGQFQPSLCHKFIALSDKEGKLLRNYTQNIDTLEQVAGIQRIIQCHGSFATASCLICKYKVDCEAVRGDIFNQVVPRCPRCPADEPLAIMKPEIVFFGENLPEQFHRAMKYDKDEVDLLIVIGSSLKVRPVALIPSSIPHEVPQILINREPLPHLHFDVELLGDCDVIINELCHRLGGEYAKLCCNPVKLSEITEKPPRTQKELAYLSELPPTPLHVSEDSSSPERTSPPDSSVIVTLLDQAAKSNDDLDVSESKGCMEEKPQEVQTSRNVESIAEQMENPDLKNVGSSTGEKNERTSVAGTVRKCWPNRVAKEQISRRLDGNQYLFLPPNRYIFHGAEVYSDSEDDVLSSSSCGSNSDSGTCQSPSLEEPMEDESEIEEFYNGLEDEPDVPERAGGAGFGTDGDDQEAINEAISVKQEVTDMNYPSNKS
Put plainly: Inhibition of SIRT1 in human U373 cells assessed as increase of histone H4 acetylation at 10 to 25 after 8 to 24 hrs by Western blotting method. It counts as cell-based.

Assay [2] deals with T1, NAD-dependent protein deacetylase sirtuin-1 (Homo sapiens). Put plainly: Inhibition of SIRT1 in human U373 cells assessed as increase of histone H4 acetylation at 1 uM after 8 hrs by Western blotting method relative to control. It counts as cell-based.
Another assay relates to LOX IMVI. The experiment in a line: Growth inhibition of human LOXIMVI cells after 48 hrs by SRB assay. It counts as functional.
Another assay concerns UACC-62. The experiment in a line: Growth inhibition of human UACC62 cells after 48 hrs by SRB assay. The following applies: UACC-62, 48 h. Type of assay: functional.
Assay [3] in a line: Cytostatic activity against human U373 cells at 10 uM after 72 hrs by quantitative videomicroscopy relative to control. Type of assay: functional, U-373MG ATCC. The gist of the method:
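Cells were grown in 25 cm2 flasks, and phase-contrast images were recorded every 4 min over 72 h, in triplicate. Global growth is cell count on the last image divided by cell count on the first, at 24, 48 and 72 h. The GGR index is treated GG divided by control GG.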

In a further assay the test system is OVCAR-3. The experiment in a line: Growth inhibition of human OVCAR3 cells after 48 hrs by SRB assay. It counts as functional. The following applies: OVCAR-3, 48 h.

The structures appear in SMILES notation. Activity calls are given as the source filed them. The calls are words filed in the database; no cut-off is given here.

Regarding `CC(C)(C)OC(=O)Nc1ccc2c(c1)C(NC(=O)Nc1cccc(C#N)c1)CC(C)(C)O2` (configuration not stated), the GI50 in the assay with M14 is 4170 nM; in the assay with LOX IMVI, 1620 nM; in the assay with UACC-62, 1000 nM; in the assay with OVCAR-3 it was 2290 nM. Moreover, the inhibition entry in assay [1] is “Active”. In addition, in assay [2], the fold change (FC) came to 1.1. The Activity in assay [3] is 70%.

By GI50 is commonly meant the concentration that inhibits growth by half. High values mean lower sensitivity of the cells, low ones greater sensitivity of the cells.
